Experiments:
Assay type in all cases: functional
UACC-257 = assay: Growth inhibition of human UACC257 cells at 10 uM after 48 hrs by coulter counting; conditions: UACC-257, 48 h, read-out: GI
How it was run: (§1)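 Single-dose screen in the NCI 60 human tumor cell line panel (nine subpanels). Compounds dissolved in DMSO and diluted in phosphate buffered saline, keeping final DMSO below 1%. Added in duplicate wells to cells at 6 × 10⁴ cells/ml. Controls held PBS and DMSO at matching dilutions. Incubated at 37 °C, humidified, 5% CO₂. Reported as percent growth of treated cells.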

SNB-75 = assay: Growth inhibition of human SNB75 cells at 10 uM after 48 hrs by coulter counting; conditions: SNB-75, 48 h, read-out: GI
How it was run: (§2)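 Single-dose primary screen across the full NCI 60-cell-line panel. Stocks were made in DMSO and diluted in PBS to a final DMSO below 1%. Cultures at 6 × 10⁴ cells/ml were run in duplicate wells alongside PBS/DMSO vehicle controls at 37 °C in humidified 5% CO₂. Data were expressed as percent growth of treated cells.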

A498 = assay: Growth inhibition of human A498 cells at 10 uM after 48 hrs by coulter counting; conditions: A498, 48 h, read-out: GI; how it was run: as §2
MDA-MB-435 = assay: Growth inhibition of human MDA-MB-435 cells at 10 uM after 48 hrs by coulter counting; conditions: MDA-MB-435, 48 h, read-out: GI; how it was run: as §2
MCF7 = assay: Growth inhibition of human MCF7 cells at 10 uM after 48 hrs by coulter counting; conditions: MCF7, 48 h, read-out: GI; how it was run: as §2
HCC 2998 = assay: Growth inhibition of human HCC2998 cells at 10 uM after 48 hrs by coulter counting; conditions: HCC 2998, 48 h, read-out: GI; how it was run: as §2
NCI/ADR-RES = assay: Growth inhibition of human NCI/ADR-RES cells at 10 uM after 48 hrs by coulter counting; conditions: read-out: GI; how it was run: as §2
U-251 = assay: Growth inhibition of human U251 cells at 10 uM after 48 hrs by coulter counting; conditions: U-251, 48 h, read-out: GI; how it was run: as §1
CCRF-CEM = assay: Growth inhibition of human CCRF-CEM cells at 10 uM after 48 hrs by coulter counting; conditions: read-out: GI; how it was run: as §2
SF-539 = assay: Growth inhibition of human SF539 cells at 10 uM after 48 hrs by coulter counting; conditions: SF-539, 48 h, read-out: GI; how it was run: as §2
HL-60(TB) = assay: Growth inhibition of human HL-60(TB) cells at 10 uM after 48 hrs by coulter counting; conditions: HL-60, 48 h, read-out: GI
How it was run: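 Test compound was dissolved in DMSO and diluted in phosphate-buffered saline to a final DMSO level below 1%. Dilutions were plated in duplicate with cell culture at 6 × 10⁴ cells/ml. Vehicle controls held PBS and DMSO at matching dilutions. Incubation was at 37 °C, humidified, under 5% CO₂. Data were reported as percent growth of treated cells.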

NCI-H226 = assay: Growth inhibition of human NCI-H226 cells at 10 uM after 48 hrs by coulter counting; conditions: NCI-H226, 48 h, read-out: GI; how it was run: as §2
HCT-116 = assay: Growth inhibition of human HCT116 cells at 10 uM after 48 hrs by coulter counting; conditions: HCT-116, 48 h, read-out: GI; how it was run: as §2
KM12 = assay: Growth inhibition of human KM12 cells at 10 uM after 48 hrs by coulter counting; conditions: KM12, 48 h, read-out: GI; how it was run: as §2
HT-29 = assay: Growth inhibition of human HT-29 cells at 10 uM after 48 hrs by coulter counting; conditions: HT-29, 48 h, read-out: GI; how it was run: as §2
MOLT-4 = assay: Growth inhibition of human MOLT4 cells at 10 uM after 48 hrs by coulter counting; conditions: MOLT-4, 48 h, read-out: GI; how it was run: as §2
DU-145 = assay: Growth inhibition of human DU145 cells at 10 uM after 48 hrs by coulter counting; conditions: DU-145, 48 h, read-out: GI; how it was run: as §2
SK-MEL-5 = assay: Growth inhibition of human SK-MEL-5 cells at 10 uM after 48 hrs by coulter counting; conditions: SK-MEL-5, 48 h, read-out: GI; how it was run: as §2
SK-MEL-2 = assay: Growth inhibition of human SK-MEL-2 cells at 10 uM after 48 hrs by coulter counting; conditions: SK-MEL-2, 48 h, read-out: GI; how it was run: as §2
NCI-H23 = assay: Growth inhibition of human NCI-H23 cells at 10 uM after 48 hrs by coulter counting; conditions: NCI-H23, 48 h, read-out: GI; how it was run: as §2
UO-31 = assay: Growth inhibition of human UO31 cells at 10 uM after 48 hrs by coulter counting; conditions: UO-31, 48 h, read-out: GI; how it was run: as §1
A549 = assay: Growth inhibition of human A549 cells at 10 uM after 48 hrs by coulter counting; conditions: A549, 48 h, read-out: GI; how it was run: as §2
SF-268 = assay: Growth inhibition of human SF268 cells at 10 uM after 48 hrs by coulter counting; conditions: SF-268, 48 h, read-out: GI; how it was run: as §2
CAKI-1 = assay: Growth inhibition of human Caki1 cells at 10 uM after 48 hrs by coulter counting; conditions: CAKI-1, 48 h, read-out: GI; how it was run: as §2
ACHN = assay: Growth inhibition of human ACHN cells at 10 uM after 48 hrs by coulter counting; conditions: read-out: GI; how it was run: as §2
RPMI-8226 = assay: Growth inhibition of human RPMI8226 cells at 10 uM after 48 hrs by coulter counting; conditions: RPMI-8226, 48 h, read-out: GI; how it was run: as §2
NCI-H522 = assay: Growth inhibition of human NCI-H522 cells at 10 uM after 48 hrs by coulter counting; conditions: NCI-H522, 48 h, read-out: GI; how it was run: as §2
BT-549 = assay: Growth inhibition of human BT549 cells at 10 uM after 48 hrs by coulter counting; conditions: BT-549, 48 h, read-out: GI; how it was run: as §2
M14 = assay: Growth inhibition of human M14 cells at 10 uM after 48 hrs by coulter counting; conditions: M14, 48 h, read-out: GI; how it was run: as §2
SF-295 = assay: Growth inhibition of human SF295 cells at 10 uM after 48 hrs by coulter counting; conditions: SF-295, 48 h, read-out: GI; how it was run: as §2
UACC-62 = assay: Growth inhibition of human UACC62 cells at 10 uM after 48 hrs by coulter counting; conditions: UACC-62, 48 h, read-out: GI; how it was run: as §1
SK-MEL-28 = assay: Growth inhibition of human SK-MEL-28 cells at 10 uM after 48 hrs by coulter counting; conditions: SK-MEL-28, 48 h, read-out: GI; how it was run: as §2
NCI-H460 = assay: Growth inhibition of human NCI-H460 cells at 10 uM after 48 hrs by coulter counting; conditions: NCI-H460, 48 h, read-out: GI; how it was run: as §2
LOX IMVI = assay: Growth inhibition of human LOXIMVI cells at 10 uM after 48 hrs by coulter counting; conditions: read-out: GI; how it was run: as §2
HOP-62 = assay: Growth inhibition of human HOP62 cells at 10 uM after 48 hrs by coulter counting; conditions: HOP-62, 48 h, read-out: GI; how it was run: as §2
K562 = assay: Growth inhibition of human K562 cells at 10 uM after 48 hrs by coulter counting; conditions: K562, 48 h, read-out: GI; how it was run: as §2
[1] = Growth inhibition of human NCI-322M cells at 10 uM after 48 hrs by coulter counting; conditions: read-out: GI; how it was run: as §2
EKVX = assay: Growth inhibition of human EKVX cells at 10 uM after 48 hrs by coulter counting; conditions: read-out: GI; how it was run: as §2
T47D = assay: Growth inhibition of human T47D cells at 10 uM after 48 hrs by coulter counting; conditions: read-out: GI; how it was run: as §1
OVCAR-4 = assay: Growth inhibition of human OVCAR4 cells at 10 uM after 48 hrs by coulter counting; conditions: OVCAR-4, 48 h, read-out: GI; how it was run: as §2
IGROV-1 = assay: Growth inhibition of human IGROV1 cells at 10 uM after 48 hrs by coulter counting; conditions: IGROV-1, 48 h, read-out: GI; how it was run: as §2
SNB-19 = assay: Growth inhibition of human SNB19 cells at 10 uM after 48 hrs by coulter counting; conditions: SNB-19, 48 h, read-out: GI; how it was run: as §2

Measured: inhibition of growth at 10 µM

COc1ccc(/C=C2\CCCC3=C2N=C2SC=C(C)N2C3c2ccc(OC)cc2)cc1 (stereo not drawn)
12.5%: CAKI-1
13.5%: RPMI-8226
36%: A498
23.3%: UO-31
> 10%: all other assays above

COc1ccc(/C=C2\CCCC3=C2N=C2SC=C(C)N2C3c2ccc(OC)c(OC)c2)cc1OC (stereo not drawn)
10.5%: NCI-H226
11.4%: EKVX
not listed: HOP-62
> 10%: all other assays above
